# The list is not random: actives were taken first. Their share in the collection is about 1.5%.
# RBBP9 inh = inhibitors of human serine hydrolase RBBP9. O75884. recombinant RBBP9, FP-Rh probe fluorescence polarization. actives 0.2% (n = 220,000). AID 1515. inhibition, % at 7.94 µM;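 active = inhibition above the campaign mean of all tested compounds plus 3 SD, cut at about 14% in these data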
#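 Measured by – fluorescence polarization · Test system – RBBP9 protein · Input – 2.5 µM RBBP9 dispensing solution, before mixing · Measure – percent inhibition from mP, scaled between DMSO and no-protein wells · Benchmarks – DMSO-treated enzyme wells and wells lacking RBBP9 · Times – preincubation 30 min plus labeling 45 min at 25 °C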
# PP5 primary = blocks human protein phosphatase 5 activity; inhibition, % at 6.7 µM; P53041; actives 0.18% (n = 320,000); purified PP5c, OMFP substrate fluorescence;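 active = inhibition above the campaign's mean inhibition across all tested compounds plus 3 SD, cut at about 9.5% in these data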
# PKD1 kinase inh = blocks activity of human protein kinase D1; inhibition, % (no concentration beside the values); actives 0.056% (n = 200,000); PKD1 kinase fluorescence polarization assay; Q15139; in the data active = inhibition above about 50%
# p97 inhibitor = blocks human p97 ATPase activity; P55072; recombinant p97 ATPase, Kinase-Glo ATP luminescence, 3 h; inhibition, % at 8 µM; actives 0.42% (n = 220,000); in the data active = inhibition above about 15%
# PP1 counter = PP1-alpha (human) inhibition in PP5 counter-screen; P62136; purified PP1alpha, OMFP fluorescence; inhibition, % at 6.7 µM; actives 0.9% (n = 320,000);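 active = inhibition above the mean inhibition of all tested compounds plus 3 SD, computed separately for each screening campaign, cut at about 15% in these data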
# Hsp70 activator = Hsp70 transcriptional activation, primary screen. HeLa Hsp70 promoter luciferase reporter, luminescence; scaled: vehicle 0, proteasome-inhibitor control 100%. activation, % at 10 µM. actives 0.04% (n = 200,000). AID 1203;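 active = activation above the mean across all tested compounds plus 3 SD, cutoff set per campaign, cut at about 5.5% in these data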
# PP1 confirm = human PP1 phosphatase inhibition, confirmation; shares compounds with PP1 counter; purified PP1alpha, OMFP substrate fluorescence; inhibition, % at 6.7 µM; actives 52% (n = 1,900); AID 2358;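 active = mean PP1 inhibition above a set limit taken from the earlier primary screen, cut at about 15% in these data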
# PP5 inh counter = inhibits human PP5 phosphatase in PP1 counter-screen | shares compounds with PP1 counter | purified PP5c, OMFP fluorescence | inhibition, % at 6.7 µM | actives 4% (n = 1,900) | AID 2360;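 active = mean PP5 inhibition over triplicate wells above about 9.5% taken from the earlier PP1 screen, limit read from the data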
# Numbers stand for hits; . = inactive; / = not tested or not shown.
SMILES,RBBP9 inh,PP5 primary,PKD1 kinase inh,p97 inhibitor,PP1 counter,Hsp70 activator,PP1 confirm,PP5 inh counter
COc1cc(Cl)cc(/C=C/c2ccc3cccc(O)c3n2)c1OC,/,.,/,/,.,/,/,/
COc1ccc(C(CNC(=O)c2cccc(S(=O)(=O)NCc3ccccc3)c2)N(C)C)cc1 (stereo unspecified),/,.,/,/,.,/,/,/
COC/C=C/C1=CC2=CC(=O)C(C)(OC(=O)c3cnc4ccccc4n3)C(=O)C2=CN1Cc1ccc(OC)cc1 (stereo unspecified),/,.,/,/,18,/,.,11
CNC(=O)/C(C#N)=C/c1ccc(-c2ccc(Cl)cc2)o1,.,.,.,.,20.1,.,15.8,.
COc1cccc(/C=N/NC(=O)c2ccc3nc[nH]c3c2)c1O,.,.,/,.,.,/,/,/
Cc1cccc(CSc2[nH]c(=O)ncc2C)c1,/,.,/,/,.,/,/,/
CCN(CC)CCNC(=O)C(=O)Nc1cc2c3c(c1)CCN3C(=O)CC2,/,.,/,/,18,/,.,.
CC(=O)c1ccc(OCc2cc(C(=O)N3CCCCC3c3cccnc3)no2)cc1 (stereo unspecified),/,.,/,/,.,/,/,/
c1ccc(CNc2nc(-c3cccs3)nc3ccccc23)cc1,.,/,.,.,/,.,/,/
CCOc1ncccc1C(=O)N(C)CC(=O)Nc1ccc(C)cc1,.,.,.,.,.,.,/,/
Cc1cccc(NC(=S)NCc2ccc3c(c2)cc(C)n3C)c1C,.,.,.,.,17.9,.,.,.
Cc1ccc(-c2nn(-c3ccccc3)c3[nH]c(=O)c(CNCc4ccccc4)cc23)cc1,.,.,.,.,27.5,.,26.9,.
CCc1ccc(N2CC(C(=O)NCc3ccc4c(c3)OCO4)CC2=O)cc1 (stereo unspecified),.,.,.,.,.,.,/,/
CCOc1ccc(S(=O)(=O)N2CCCCC2)cc1NC(=O)CSCc1c(C)noc1C,/,.,/,/,.,/,/,/
Cc1ccc(SCC(=O)NCCc2ccc(F)cc2)cc1,/,.,/,/,.,/,/,/
O=C(CN1CCN(S(=O)(=O)c2ccc(F)c(Cl)c2)CC1)N1CCOCC1,/,.,/,/,.,/,/,/
CCc1ccccc1NC(=O)CCS(=O)(=O)c1ccc(OC)cc1,/,.,/,/,37.1,/,.,.
O=C(Nc1ncn[nH]1)c1cc(S(=O)(=O)Nc2ccc(Cl)cc2)ccc1Cl,.,.,.,.,.,.,/,/
CCOC(=O)c1c(C)[nH]c(C)c1S(=O)(=O)N(C)Cc1ccco1,/,.,/,/,.,/,/,/
O=C(Nc1ccc(N2CCCC2)cc1)c1ccc(Br)cc1,/,.,/,/,24,/,.,.
CCCCCCN1C(=O)C(O)=C(C(C)=O)C1c1ccc(Cl)cc1 (stereo unspecified),.,.,.,.,23,.,18,.
Cc1ccc(S(=O)(=O)Nc2cccc(-c3ccc(N4CCCCCC4)nn3)c2)cc1,/,.,/,/,18.4,/,.,.
Cc1ccc(S(=O)(=O)c2c(N)n(CCCN(C)C)c3nc4ccccc4nc23)cc1,.,.,/,.,.,/,/,/
O=C(Nc1nnc(-c2ccc(Cl)cc2)o1)c1nc2ccccc2s1,.,.,.,.,22.1,.,26.2,.
CCCOc1ccc(C2C(C(=O)c3cc4ccccc4o3)=C(O)C(=O)N2c2cc(C)on2)cc1 (stereo unspecified),/,.,/,/,27.4,/,34.4,.
SMILES,RBBP9 inh,PP5 primary,PKD1 kinase inh,p97 inhibitor,PP1 counter,Hsp70 activator,PP1 confirm,PP5 inh counter
O=C(N/N=C/c1c(O)n(-c2ccccc2Cl)c(=O)c2ccccc12)C1COc2ccccc2O1 (stereo unspecified),.,.,.,.,19,.,23,.
CCOC(=O)N1CCN(S(=O)(=O)c2ccc(C(=O)Nc3nnc(C4CC4)o3)cc2)CC1,.,.,.,.,.,.,/,/
CCCCCCSc1cc(-c2nc3cc(C)ccn3c2NC2CCCCC2)ccc1OC,/,.,/,/,22.5,/,.,.
CCCCN1CC(=O)N2[C@H]3c4cc(C)ccc4OC[C@@H]3[C@H](C(=O)OCC)[C@]2(C)C1=O,/,.,/,/,.,/,/,/
CN(c1ccccc1)S(=O)(=O)c1ccc(C(=O)Nc2nnc(C3CC3)o2)cc1,.,.,.,.,22,.,19,.
O=C(O)c1cc(-c2ccccc2)n(-c2ccccc2)n1,.,.,.,.,24.2,.,28.1,.
Cc1ccc(NC(=O)Nc2ccc(F)c(Cl)c2)cc1,.,.,.,.,.,.,/,/
O=C(Nc1cccc(-c2cn3ccccc3n2)c1)c1cc2ccccc2oc1=O,.,.,.,.,24.0,.,27.5,.
CN(Cc1ccccn1)C(=O)C1CCC(=O)N(Cc2cccc(F)c2)C1 (stereo unspecified),/,.,/,/,24.3,/,.,.
CCOc1cccc(/C=C/c2ccc3cccc(O)c3n2)c1O,/,.,/,/,.,/,/,/
Cc1ccc(CNC(=O)Cc2ccc(Br)cc2)cc1,/,.,/,/,.,/,/,/
Cc1cc(C)cc(Nc2cc(=O)n(C3CCCCC3)c(=O)[nH]2)c1,.,.,.,.,.,.,/,/
COc1ccc(-n2c3c(cc(C(=O)NNc4ccccc4C)c2=O)C(=O)CC(C)(C)C3)cc1,.,.,.,.,18,.,.,.
c1ccc2c(-c3cc(C4CCNCC4)[nH]n3)cccc2c1,.,.,.,.,.,.,/,/
O=C(NCCN1CCCC1)c1ccc(Cn2c(=S)[nH]c3cc4c(cc3c2=O)OCO4)cc1,.,.,.,.,.,.,/,/
Cc1c(/C=N\NC(=O)C2COc3ccccc3O2)c2ccccc2n1C (stereo unspecified),.,.,.,.,.,.,/,/
CCOc1ccccc1NC(=O)CSc1nc2nc(-c3cccs3)cc(C(F)(F)F)c2c(=O)[nH]1,.,.,/,.,21,/,.,.
CCOc1ccc(S(=O)(=O)NCCC(=O)N2CCCC(C)C2)cc1 (stereo unspecified),/,.,/,/,.,/,/,/
O=[N+]([O-])c1cccc(/C=C/c2ccc3cccc(O)c3n2)c1,/,.,/,/,25,/,21,.
Cc1cc(C)nc(SCc2nnc(SCC(=O)Nc3nccs3)n2Cc2ccco2)n1,.,.,.,.,.,.,/,/
NC(=O)CC(NC(=O)c1ccc(Br)cc1)c1ccc(NCCc2ccc(F)cc2)c([N+](=O)[O-])c1 (stereo unspecified),/,.,/,/,25,/,26,.
O=C1CCCN1c1ccc(C(=O)N(Cc2nnc(-c3ccc(Cl)cc3)o2)C2CC2)cc1,/,.,/,/,18,/,.,.
Cc1ccc(Nc2cc(C)nc(-c3ccccc3O)n2)cc1,.,.,.,.,.,.,/,/
